Converted amounts (≈) assume the structure as drawn.
Columns and labels:
MCF7 = test: Inhibition of breast carcinoma cell line (MCF-7) growth; assay type: functional, cell-based; details: Homo sapiens
Method in brief: (§1)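 Monolayers in DMEM with 10% FBS, 2 mM L-glutamine, penicillin/streptomycin, 37 °C, 5% CO2. Cells seeded on day 0, then compounds added in 5- and 10-fold dilutions (10^-8–10^-4 M) for 72 h. MTT read-out at 570 nm. Percent growth calculated relative to time-zero and untreated OD. Quadruplicates in three experiments; IC50 by linear interpolation, highest concentration reported as ">" when not reached.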

L1210 = test: Inhibition of murine leukemia cells (L1210) growth; assay type: functional, cell-based; details: Mus musculus
HEL [1] = test: Minimum cytotoxic concentration of compound that causes alteration of cell morphology in human embryonic lung cells; assay type: functional
Method in brief: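 Human embryonic lung (HEL) cells were examined microscopically. MCC is the minimum concentration that causes a detectable alteration of cell morphology.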

WI-38 = test: Inhibition of normal human fibroblast cell line (WI 38) growth; assay type: functional, cell-based; method in brief: as §1
MIA PaCa-2 = test: Inhibition of pancreatic carcinoma cell line (MiaPaCa-2) growth; assay type: functional, cell-based; details: Homo sapiens; method in brief: as §1
[2] = Effective concentration required to reduce plaque formation by AD-169 strain of CMV virus in Human embryonic lung cells; assay type: functional, cell-based
Method in brief: (§2)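 Plaque reduction assay in human embryonic lung (HEL) cell cultures, virus input 100 plaque forming units. Viruses: CMV strains AD-169 and Davis, VZV TK+ strain OKA and TK− strain 07/1. EC50 is the concentration that reduces virus plaque formation by 50%.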

HEp-2 = test: Inhibition of laryngeal carcinoma cell line (Hep-2) growth; assay type: functional, cell-based; details: Homo sapiens; method in brief: as §1
MOLT-4 = test: Inhibition of human T-lymphocyte cell line (Molt4/C8) growth; assay type: functional, cell-based
[3] = Effective concentration required to reduce plaque formation by Davis strain of CMV virus in Human embryonic lung cells; assay type: functional, cell-based; method in brief: as §2
HEL [4] = test: Cytotoxic concentration to reduce the 50% cell growth of human embryonic lung cells; assay type: functional
SW-620 = test: Inhibition of colon carcinoma cell line (SW 620) growth; assay type: functional, cell-based; details: Homo sapiens; method in brief: as §1
Human alphaherpesvirus 3 [5] = test: Effective concentration of compound required to reduce plaque formation by OKA strain of thymidine kinase positive VZ virus TK+ in human embryonic lung cells; assay type: functional, organism-based; details: Human alphaherpesvirus 3, lung
Human alphaherpesvirus 3 [6] = test: Reduction of plaque formation by VZV07/1 strain of thymidine kinase(TK-) deficient VZ virus in human embryonic lung cells; assay type: functional, organism-based; details: Human alphaherpesvirus 3, lung
HeLa = test: Inhibition of cervical carcinoma cell line (HeLa) growth; assay type: functional, cell-based; details: Homo sapiens; method in brief: as §1
Cytomegalovirus [7] = test: Effective concentration of the compound to reduce plaque-formation of Cytomegalovirus davis strain in human embryonic lungcell cultures; assay type: functional, organism-based; details: Human betaherpesvirus 5; method in brief: as §2
Cytomegalovirus [8] = test: Effective concentration to reduce plaque formation of Cytomegalovirus AD-169 strain in human embryonic lung cell cultures; assay type: functional, organism-based; details: Human betaherpesvirus 5, lung; method in brief: as §2
[9] = Homo sapiens, HEL, read-out: CC50

Compound	IC50 (MCF7) [µM]	IC50 (L1210) [µM]	MCC (HEL [1]) [µg/mL]	IC50 (WI-38) [µM]	IC50 (MIA PaCa-2) [µM]	EC50 [2] [µg/mL]	IC50 (HEp-2) [µM]	IC50 (MOLT-4) [µM]	EC50 [3] [µg/mL]	CC50 (HEL [4]; [9]) [µg/mL]	IC50 (SW-620) [µM]	EC50 (Human alphaherpesvirus 3 [5]) [µg/mL]	EC50 (Human alphaherpesvirus 3 [6]) [µg/mL]	IC50 (HeLa) [µM]	EC50 (Cytomegalovirus [7]) [µg/mL]	EC50 (Cytomegalovirus [8]) [µg/mL]	CC50 (HEL [4]) [µg/mL]
CC(C)C(NC(=O)n1nnc2ccccc21)C(=O)NC1CCCCC1 (stereo unspecified)	79.3	108	≥ 80	≥ 100	> 100	> 80	60	97	> 16	90 (≈ 262 µM)	> 100	> 3.2	> 3.2	96.4			
Nc1ccn(C[C@@H](CO)OCP(=O)(O)O)c(=O)n1.O.O [CIDOFOVIR]			> 400			0.13			0.13	21.3					0.13	0.13	21.3
Nc1nc2c(ncn2COC(CO)CO)c(=O)[nH]1 [GANCICLOVIR]			> 400			0.24 (≈ 0.94 µM)			0.34 (≈ 1.33 µM)						0.34 (≈ 1.33 µM)	0.24 (≈ 0.94 µM)	
